Laboratory results reported in ChEMBL document CHEMBL2384924, “Antagonists for the orphan G-protein-coupled receptor GPR55 based on a coumarin scaffold” (J Med Chem, 2013).
Calls of active or inactive are those of the source.

Assays:
[1] = target: T1, G-protein coupled receptor 55 (Homo sapiens, UniProt Q9Y2T6); test: Agonist activity at human GPR55 transfected in CHO cells at 10 uM after 90 mins by beta-arrestin translocation assay; format: cell-based
In short: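 CHO cells stably expressing human GPR55 (β-galactosidase fragment complementation) were seeded at 20,000 cells/well in Opti-MEM with 2% FCS for 24 h at 37°C. Compound was diluted in PBS with 10% DMSO and 0.1% BSA, screened at 10 µM and incubated 90 min at 37°C. Galacton-Star/Emerald-II/lysis buffer (1:5:19) was added for 60 min at RT, then luminescence was read. Response is relative to 1 µM LPI (100%).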

Cannabinoid receptor 1 [2] = target: T2, Cannabinoid receptor 1 (Homo sapiens, UniProt P21554); test: Antagonist activity at human CB1 receptor expressed in CHOK1 cells assessed as inhibition of forskolin-stimulated cAMP level at 10 uM; format: functional, cell-based; details: CHO-K1
T2 sequence (P21554 whole entry): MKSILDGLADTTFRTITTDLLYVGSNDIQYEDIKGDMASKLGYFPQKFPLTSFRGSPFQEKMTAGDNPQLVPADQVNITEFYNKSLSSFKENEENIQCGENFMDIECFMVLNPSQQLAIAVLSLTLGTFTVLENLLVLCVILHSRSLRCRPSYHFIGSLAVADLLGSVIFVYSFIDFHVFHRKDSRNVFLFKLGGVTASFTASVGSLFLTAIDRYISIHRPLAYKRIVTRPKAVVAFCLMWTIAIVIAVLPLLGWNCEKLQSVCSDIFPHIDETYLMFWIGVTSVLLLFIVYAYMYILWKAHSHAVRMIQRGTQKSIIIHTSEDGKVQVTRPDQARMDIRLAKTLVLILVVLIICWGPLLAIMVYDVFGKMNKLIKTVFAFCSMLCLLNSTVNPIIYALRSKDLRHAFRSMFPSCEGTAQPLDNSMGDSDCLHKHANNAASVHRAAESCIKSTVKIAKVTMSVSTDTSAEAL

Cannabinoid receptor 2 [3] = target: T3, Cannabinoid receptor 2 (Homo sapiens, UniProt P34972); test: Agonist activity at human CB2 receptor expressed in CHOK1 cells assessed as […] of forskolin-stimulated cAMP level at 10 uM; format: functional, cell-based; details: CHO-K1
T3 sequence (P34972 whole entry): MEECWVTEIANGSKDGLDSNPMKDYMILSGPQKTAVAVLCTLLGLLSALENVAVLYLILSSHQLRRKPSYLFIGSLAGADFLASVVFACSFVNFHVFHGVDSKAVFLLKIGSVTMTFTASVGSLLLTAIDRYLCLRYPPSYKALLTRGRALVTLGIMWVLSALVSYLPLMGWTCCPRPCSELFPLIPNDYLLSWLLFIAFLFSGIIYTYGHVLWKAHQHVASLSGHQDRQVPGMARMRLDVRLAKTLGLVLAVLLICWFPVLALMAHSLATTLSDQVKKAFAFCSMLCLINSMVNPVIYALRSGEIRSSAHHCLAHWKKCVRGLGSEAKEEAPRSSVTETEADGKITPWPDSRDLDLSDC

[4] = target: T4, N-arachidonyl glycine receptor (Homo sapiens) (UniProt Q14330); test: Antagonist activity at human GPR18 transfected in CHO cells assessed as delta9-THC-induced beta-arrestin recruitment at 10 uM incubated 60 mins prior to delta9-THC addition by beta-arrestin translocation assay; format: cell-based; design: scale not given: the % may be the effect or the level left
T4 sequence (whole entry): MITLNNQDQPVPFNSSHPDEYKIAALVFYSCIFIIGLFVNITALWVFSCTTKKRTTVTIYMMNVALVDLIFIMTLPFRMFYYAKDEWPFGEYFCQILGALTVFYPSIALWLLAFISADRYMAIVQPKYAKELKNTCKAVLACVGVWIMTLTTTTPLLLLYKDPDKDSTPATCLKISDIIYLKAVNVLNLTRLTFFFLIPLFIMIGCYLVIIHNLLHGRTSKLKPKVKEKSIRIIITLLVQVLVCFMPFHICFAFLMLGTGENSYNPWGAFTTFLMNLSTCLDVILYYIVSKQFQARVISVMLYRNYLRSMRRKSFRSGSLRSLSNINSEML
In short: (§1)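 CHO cells stably expressing human GPR18 were seeded at 20,000 cells/well for 24 h at 37°C. Compound in PBS/10% DMSO/0.1% BSA was added 60 min before the GPR18 agonist 3 at 10 µM. The supplier's detection reagent was used, and luminescence was read after 60 min at RT. Screening was at 10 µM (% inhibition); IC50 from concentration-inhibition curves. Three independent experiments in duplicate.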

[5] = target: T5, N-arachidonyl glycine receptor (Homo sapiens, UniProt Q14330); test: Antagonist activity at human GPR18 transfected in CHO cells assessed as delta9-THC-induced beta-arrestin recruitment incubated 60 mins prior to delta9-THC addition by beta-arrestin translocation assay; format: cell-based; in short: as §1
T5 sequence (Q14330 whole entry): T4 sequence (whole entry)

[6] = target: T1, G-protein coupled receptor 55; test: Antagonist activity at human GPR55 transfected in CHO cells assessed as inhibition of LPI-induced beta-arrestin recruitment incubated 60 mins prior to LPI addition by beta-arrestin translocation assay; format: cell-based
In short: (§2)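 CHO cells stably expressing human GPR55 were seeded at 20,000 cells/well for 24 h at 37°C. Compound in PBS/10% DMSO/0.1% BSA was added 60 min before 1 µM LPI. Galacton-Star/Emerald-II/lysis buffer (pH 8) was applied for 60 min at RT, with luminescence read-out. Screening was at 10 µM (% inhibition). IC50 was measured where inhibition exceeded 60%. Three independent experiments in duplicate.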

Cannabinoid receptor 1 [7] = target: T2, Cannabinoid receptor 1; test: Displacement of [3H]-CP55,940 from human CB1 receptor transfected in CHOK1 cells at 10 uM; format: cell-based; details: CHO-K1
In short: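 Human CB1 from membrane preparations of stably transfected CHO cells, 25 µg protein per vial. Competition with [3H]CP55,940 at 0.1 nM final, with test compound at 10 µM, read as % inhibition of radioligand binding. Final DMSO 2.5%. Three independent experiments in duplicate.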

Cannabinoid receptor 2 [8] = target: T3, Cannabinoid receptor 2; test: Displacement of [3H]-CP55,940 from human CB2 receptor transfected in CHOK1 cells; format: cell-based, CHO-K1
In short: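 CHO cells stably expressing human CB2 supplied the membranes, 1 µg protein per vial. Compounds were screened at 10 µM, and full competition curves were run where inhibition was about 50% or more. Three independent experiments in duplicate.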

Cannabinoid receptor 1 [9] = target: T2, Cannabinoid receptor 1; test: Displacement of [3H]-CP55,940 from human CB1 receptor transfected in CHOK1 cells; format: cell-based, CHO-K1
Cannabinoid receptor 2 [10] = target: T3, Cannabinoid receptor 2; test: Displacement of [3H]-CP55,940 from human CB2 receptor transfected in CHOK1 cells at 10 uM; format: cell-based; details: CHO-K1
In short: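 Competition binding used membranes from CHO cells stably expressing human CB2 (1 µg protein per vial) and [3H]CP55,940 at 0.1 nM final. Compound stocks were in DMSO (2.5% final). Compound was tested at 10 µM as % inhibition of radioligand binding. Three independent experiments in duplicate.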

[11] = target: T1, G-protein coupled receptor 55; test: Antagonist activity at human GPR55 transfected in CHO cells assessed as inhibition of LPI-induced beta-arrestin recruitment at 10 uM incubated 60 mins prior to LPI addition by beta-arrestin translocation assay; format: cell-based; design: scale not given: the % may be the effect or the level left; in short: as §2
Cannabinoid receptor 1 [12] = target: T2, Cannabinoid receptor 1; test: Agonist activity at human CB1 receptor expressed in CHOK1 cells assessed as […] of forskolin-stimulated cAMP level at 10 uM; format: functional, cell-based; details: CHO-K1
Cannabinoid receptor 2 [13] = target: T3, Cannabinoid receptor 2; test: Antagonist activity at human CB2 receptor expressed in CHOK1 cells assessed as inhibition of forskolin-stimulated cAMP level at 10 uM; format: functional, cell-based; details: CHO-K1

T1 sequence (Q9Y2T6 whole entry, the tested form may be a part): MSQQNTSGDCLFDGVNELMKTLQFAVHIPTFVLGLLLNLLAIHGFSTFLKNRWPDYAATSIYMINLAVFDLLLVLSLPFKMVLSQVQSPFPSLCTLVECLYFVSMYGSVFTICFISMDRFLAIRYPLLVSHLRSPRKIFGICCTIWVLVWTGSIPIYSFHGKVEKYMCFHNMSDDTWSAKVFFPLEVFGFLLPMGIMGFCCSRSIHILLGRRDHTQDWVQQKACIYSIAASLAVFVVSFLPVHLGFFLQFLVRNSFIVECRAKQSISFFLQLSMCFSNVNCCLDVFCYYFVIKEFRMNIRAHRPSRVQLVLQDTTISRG

| Compound | Activity [1] | inhibition (Cannabinoid receptor 1 [2]) | Activity (Cannabinoid receptor 2 [3]) | Activity [4] | IC50 [5] | IC50 [6] | Activity (Cannabinoid receptor 1 [7]) | Ki (Cannabinoid receptor 2 [8]) | Ki (Cannabinoid receptor 1 [9]) | Activity (Cannabinoid receptor 2 [10]) | Activity [11] | Activity (Cannabinoid receptor 1 [12]) | inhibition (Cannabinoid receptor 2 [13]) |
| --- | --- | --- | --- | --- | --- | --- | --- | --- | --- | --- | --- | --- | --- |
| CCCCCc1cc(OC)c2cc(Cc3ccccc3C)c(=O)oc2c1 | inactive | Active | Active | 34% | > 10 µM | 5.08 µM |  |  |  |  |  |  |  |
| CCCCCCC(C)(C)c1cc(O)c2cc(Cc3ccccc3O)c(=O)oc2c1 | inactive |  | Active |  | 15.9 µM | 0.261 µM |  |  |  |  |  |  |  |
| COc1c(C)c(C)c2oc(=O)c(Cc3ccccc3)cc2c1C | inactive |  |  | 46% | ≥ 10 µM | 12.8 µM | 42% | 1.77 µM | ≥ 10 µM |  |  |  |  |
| COc1ccccc1Cc1cc2c(C)ccc(C)c2oc1=O | inactive |  |  | 0% | > 10 µM | 7.14 µM | 16% | 6.83 µM | > 10 µM |  |  |  |  |
| Cc1ccccc1Cc1cc2c(C)c(O)c(C)c(C)c2oc1=O | inactive |  |  | 38% | > 10 µM | 5.16 µM | 45% | 1.56 µM | ≥ 10 µM |  |  |  |  |
| Cc1c(O)c(C)c2cc(Cc3ccccc3)c(=O)oc2c1C | inactive |  |  | 16% | > 10 µM | 9.32 µM | 21% | 3.42 µM | > 10 µM |  |  |  |  |
| Cc1ccc(C(C)C)c2cc(Cc3ccccc3)c(=O)oc12 | inactive |  |  | 12% | > 10 µM | 5.33 µM | 24% | > 10 µM | > 10 µM | 24% |  |  |  |
| CCCCCCCC(C)(C)c1cc(OC)c2cc(Cc3ccccc3OC)c(=O)oc2c1 | inactive |  |  | 33% | > 10 µM | > 10 µM | 51% |  |  | 47% | 31% |  |  |
| COc1cc(C)cc2oc(=O)c(Cc3ccccc3)cc12 | inactive |  |  | 24% | > 10 µM | 6.74 µM | 45% | ≥ 10 µM | ≥ 10 µM |  |  |  |  |
| Cc1ccc(C(C)C)c2cc(Cc3ccccc3O)c(=O)oc12 | inactive |  |  | 32% | > 10 µM | 1.77 µM | 31% |  |  | 24% |  |  |  |
| CCCCCc1cc(OC)c2cc(Cc3ccccc3OC)c(=O)oc2c1 | inactive |  | Active | 20% | > 10 µM | 6.35 µM |  |  |  |  |  | Active |  |
| CCCCCc1cc(O)c2cc(Cc3cccc(O)c3)c(=O)oc2c1 | inactive | Active |  | 27% | > 10 µM | 10.6 µM |  |  |  |  |  |  | Active |
| COc1cccc(Cc2cc3c(OC)cc(Br)cc3oc2=O)c1 | inactive |  |  | 31% | > 10 µM | 3.99 µM | 38% |  |  |  |  |  |  |
| Cc1cc2c(C(C)C)ccc(C)c2oc1=O | inactive |  |  | 11% | > 10 µM | 3.45 µM | 26% | > 10 µM | > 10 µM | 0% |  |  |  |
| COc1c(C)c(C)c2oc(=O)c(Cc3ccc(F)cc3)cc2c1C | inactive |  |  | 32% | > 10 µM | 13.5 µM | 49% | 1.48 µM | 10 µM |  |  |  |  |
| CCCCCc1cc(OC)c2cc(Cc3ccc(Cl)cc3)c(=O)oc2c1 | inactive | Active | Active | 50% | 10 µM | 3.29 µM |  | 0.578 µM | 0.613 µM |  |  |  |  |
| CCCCC1(c2cc(OC)c3cc(Cc4ccccc4OC)c(=O)oc3c2)CCCCC1 | inactive |  |  | 33% | > 10 µM | > 10 µM | 42% | ≥ 10 µM | ≥ 10 µM | 45% | 44% |  |  |
| CCCCC1(c2cc(O)c3cc(Cc4ccccc4O)c(=O)oc3c2)CCCCC1 | inactive |  | Active | 59% | ≥ 10 µM | 0.961 µM |  |  |  |  |  |  |  |
| Cc1c(O)c(C)c2cc(Cc3ccc(F)cc3)c(=O)oc2c1C | inactive |  |  | 47% | ≥ 10 µM | 10.3 µM | 34% | 0.444 µM | > 10 µM |  |  |  |  |
| CCCCC1(c2cc(O)c3cc(Cc4ccccc4O)c(=O)oc3c2)CCCC1 | inactive |  | Active | 57% |  | 0.854 µM |  |  |  |  |  |  |  |
| CCCCCCC(C)(C)c1cc(O)c2cc(Cc3ccccc3)c(=O)oc2c1 | inactive |  | Active |  | 8.1 µM | 0.358 µM |  |  |  |  |  | Active |  |
